TRPC4 potent – TRPC4 (mouse) allosteric potentiation | Q9QUQ5 | HEK293 TRPC4beta/mu-opioid, DAMGO EC20, Fluo-4 Ca2+ flux; stronger effect = higher value | B-score at 10 µM | 0.42% of 310,000 active;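 active = B-score of calcium response area above 5 SD of library B-scores, with initial fluorescence ratio within 5 SD of library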;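 also: B-score of integrated fluorescence ratio over time as area under calcium response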
Target sequence (Q9QUQ5 whole entry, looked up): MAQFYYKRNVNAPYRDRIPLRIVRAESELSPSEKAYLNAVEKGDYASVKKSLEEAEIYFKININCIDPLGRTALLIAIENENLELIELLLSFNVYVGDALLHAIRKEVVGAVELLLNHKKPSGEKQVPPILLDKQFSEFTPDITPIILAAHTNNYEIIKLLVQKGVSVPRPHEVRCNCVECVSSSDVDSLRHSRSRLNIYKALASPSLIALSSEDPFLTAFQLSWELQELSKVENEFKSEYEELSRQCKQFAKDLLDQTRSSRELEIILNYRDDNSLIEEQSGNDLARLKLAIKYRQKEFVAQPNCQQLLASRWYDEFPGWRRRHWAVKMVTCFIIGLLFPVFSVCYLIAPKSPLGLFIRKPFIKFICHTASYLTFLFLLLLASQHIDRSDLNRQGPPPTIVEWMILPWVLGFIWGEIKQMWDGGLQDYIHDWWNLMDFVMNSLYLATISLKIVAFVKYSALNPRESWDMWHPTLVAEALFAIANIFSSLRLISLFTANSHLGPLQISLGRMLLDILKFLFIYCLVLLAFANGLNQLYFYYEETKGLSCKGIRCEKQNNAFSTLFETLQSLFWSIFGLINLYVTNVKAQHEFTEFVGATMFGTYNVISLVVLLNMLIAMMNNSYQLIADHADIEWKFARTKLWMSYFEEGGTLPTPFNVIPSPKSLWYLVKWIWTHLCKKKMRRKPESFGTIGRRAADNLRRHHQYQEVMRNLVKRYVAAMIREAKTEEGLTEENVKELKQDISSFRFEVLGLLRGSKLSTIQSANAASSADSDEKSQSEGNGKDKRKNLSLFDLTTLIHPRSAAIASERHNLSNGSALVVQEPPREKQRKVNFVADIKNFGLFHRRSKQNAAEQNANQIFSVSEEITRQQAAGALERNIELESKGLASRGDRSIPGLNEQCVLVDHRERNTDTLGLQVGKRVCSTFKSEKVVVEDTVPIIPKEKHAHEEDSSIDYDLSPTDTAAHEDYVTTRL
TRPC6 activator – activates the mouse TRPC6 cation channel; Q61143; HEK293-TRPC6 membrane potential dye fluorescence; stronger effect = higher value; B-score at 10 µM; 0.13% of 310,000 active;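 active = B-score of the integrated fluorescence ratio above library mean plus 3 SD, and starting fluorescence ratio within library mean plus 5 SD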;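 also: higher score means more depolarization so channel activation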
TRPC4 agonist – TRPC4 (mouse) channel activation; Q9QUQ5; HEK293 TRPC4beta/mu-opioid, Fluo4 calcium fluorescence; stronger effect = higher value; 0.49% of 310,000 active; B-score at 10 µM;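 active = B-score above 5 SD of library B-scores, and initial fluorescence ratio not above library mean plus 5 SD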;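 also: positive B-score marks a calcium rise read as TRPC4 activation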
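Assay system: HEK293 stable line with TRPC4beta plus mu-opioid receptor; schedule: 45 min room-temperature Fluo4 loading, 110 s read; technique: kinetic Fluo4 calcium fluorescence; evaluation: integrated baseline-normalised fluorescence ratio, converted to per-well B score; controls: buffer (low) and maximal DAMGO (high)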
TRPC6 inh – blocks the mouse TRPC6 cation channel | Q61143 | HEK293-TRPC6, membrane potential dye, ACh-evoked depolarization; stronger effect = lower value | B-score at 10 µM | 1.1% of 310,000 active | AID 2553;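 active = B-score under library mean minus 3 SD, initial fluorescence not abnormally high, positive integrated signal ratio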;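 also: B-score derived from integrated fluorescence ratio over the kinetic read; more negative B-score means stronger inhibition of depolarization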
TRPC4 block – TRPC4 (mouse) channel inhibition. HEK293 TRPC4beta/mu-opioid, DAMGO-evoked Fluo4 calcium flux; stronger effect = lower value. Q9QUQ5. 0.39% of 300,000 active. B-score at 10 µM;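 active = B-score over 3 SD under the library average, no early fluorescence shift, positive overall ratio signal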
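material = TRPC4beta/mu-opioid receptor HEK293 cell line | probe or stimulus = sequential submaximal and maximal DAMGO stimulation | compound dosing = one concentration per compound | measured by = Fluo4 Ca2+ flux fluorescence | evaluation = integrated fluorescence ratio relative to baseline, converted to per-well B score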
TRPC4 spec 2 – mouse TRPC4 off-target activity of TRPC6 inhibitors, second screen; shares compounds with TRPC6 inh; HEK293 TRPC4/MOR, membrane potential dye fluorescence; channel activated by saturating DAMGO dose; inhibition, % at 10 µM; 42% of 920 active; AID 2776;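 active = compounds whose fluorescence signal differed from control wells by over 3 SD, either direction, in both duplicate plates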
TRPC4 spec – selectivity of TRPC6 inhibitors: effect on mouse TRPC4; HEK293 TRPC4/mu-opioid, membrane potential fluorescence; activity change, negative = inhibition, % at 10 µM; AID 2777; shares compounds with TRPC6 inh; 61% of 920 active;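 active = rise or fall in signal beyond 3 SD of buffer-only wells in both replicate plates, either sign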;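 also: integrated kinetic ratio of fluorescence range over baseline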
HEK293 MPD ctr 2-1 – parental HEK293 nonspecific activity of TRPC6 inhibitors, second screen | shares compounds with TRPC6 inh | parental HEK293 membrane potential dye fluorescence; maximal acetylcholine challenge after compound addition | signal change vs control, % at 10 µM | 31% of 920 active;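 active = membrane potential signal moving either way by over 3 SD of the maximum-effect control, in both duplicate plates, meaning non-specific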
HEK293 MPD ctr-1 – parental HEK293 nonspecific activity of TRPC6 inhibitors; shares compounds with TRPC6 inh; parental HEK293 membrane potential dye fluorescence; membrane potential signal change, % at 10 µM; 60% of 920 active; AID 2780;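 active = membrane potential signal shifting up or down by more than 3 SD of buffer-only wells, on both duplicate plates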
HEK293 MPD ctr-2 – parental HEK293 nonspecific activity of TRPC6 modulators. shares compounds with TRPC6 inh. membrane potential dye fluorescence. membrane potential signal change, % at 10 µM. 51% of 2,400 active. AID 488924;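 active = membrane potential signal moves up or down beyond 5 SD from buffer-only wells, on both duplicate plates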
HEK293 MPD ctr 2-2 – second counter-screen for TRPC6 modulators: effect in parental HEK293 cells | shares compounds with TRPC6 inh | membrane potential dye fluorescence; after compound, maximal acetylcholine stimulation | inhibition, % at 10 µM | 14% of 2,400 active | AID 488926;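 active = membrane potential signal drops by more than 5 SD from the mean control signal, in both duplicate plates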;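 also: plate controls were acetylcholine ECmax control wells for no effect and buffer only wells for full effect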
TRPC4 ctr mod – tests whether TRPC6 modulators also affect mouse TRPC4; shares compounds with TRPC6 inh; HEK293 TRPC4/mu-opioid, membrane potential fluorescence; percent change from control (negative = decrease, positive = increase), % at 10 µM; 69% of 2,400 active; AID 488927;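 active = membrane potential signal moved up or down beyond 5 SD of buffer control wells, in both duplicate plates, actives on both sides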;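 also: plate controls were assay buffer wells for no effect and DAMGO maximal-effect wells for full effect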
TRPC4/MOR inh 2 – second check of whether TRPC6 modulators also affect mouse TRPC4; shares compounds with TRPC6 inh; HEK293 TRPC4/mu-opioid, membrane potential dye fluorescence; stimulated with maximal-effect DAMGO; inhibition, % at 10 µM; 55% of 2,400 active; AID 488928;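 active = drop in membrane potential signal beyond 5 SD of the control wells in both duplicate plates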;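 also: TRPC4 counter screen for TRPC6 hits run under conditions tuned for TRPC6 not TRPC4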
TRPC6 inh conf – mouse TRPC6 inhibitor confirmation; inhibition, % at 10 µM; HEK293-TRPC6, membrane potential dye, ACh-evoked depolarization; AID 488960; shares compounds with TRPC6 inh; 43% of 3,300 active;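 active = fluorescence ratio falls more than 5 SD below the full-stimulation control mean, in both duplicate runs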;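 also: integrated fluorescence ratio of peak minus minimum over baseline after agonist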
TRPC6 act conf – mouse TRPC6 activator confirmation; shares compounds with TRPC6 inh; HEK293-TRPC6 membrane potential dye fluorescence, FDSS; activation, % at 10 µM; 11% of 2,800 active; AID 488961;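 active = ratio signal rise beyond 5 SD above unstimulated control wells' mean, seen in both duplicate runs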;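 also: plate controls were buffer EC0 wells for no effect and acetylcholine ECmax response for full effect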
* hit, by the source's call. Sampled rows, rich in hits. Any-hit rate of the full collection: about 2.3%.

Results for CC(C)Cn1c(N)c(C(=O)COC(=O)CCNS(=O)(=O)c2ccccc2)c(=O)n(C)c1=O ?
TRPC4 potent: inactive; TRPC6 activator: inactive; TRPC4 agonist: inactive; TRPC6 inh: inactive; TRPC4 block: inactive

How did COc1ccc(CCNC(=O)C2CCCN(S(=O)(=O)c3ccccc3)C2)cc1 (stereo not given) do in these assays?
TRPC4 potent: inactive; TRPC6 activator: inactive; TRPC4 agonist: inactive; TRPC6 inh: inactive; TRPC4 block: inactive

What do the screens show for `S=C1N(c2ccccc2)C(c2ccc(Br)cc2)N2CCCN12` (stereo not given)?
TRPC4 potent: inactive; TRPC6 activator: inactive; TRPC4 agonist: inactive; TRPC6 inh: -10*; TRPC4 block: inactive; TRPC4 spec 2: inactive; TRPC4 spec: inactive; HEK293 MPD ctr 2-1: 18%*; HEK293 MPD ctr-1: inactive; TRPC6 inh conf: 68%*; TRPC6 act conf: inactive

What do the screens show for `CCCSc1nc2cc(C)c(C)cc2n1CC(O)CO` (stereo not given)?
TRPC4 potent: inactive; TRPC6 activator: inactive; TRPC4 agonist: inactive; TRPC6 inh: inactive; TRPC4 block: inactive

How did Cc1cc(C[n+]2cc(Cl)ccc2N)c2ncccc2c1 do in these assays?
TRPC4 potent: inactive; TRPC6 activator: inactive; TRPC4 agonist: inactive; TRPC6 inh: inactive; TRPC4 block: inactive

What do the screens show for `CCCCN(CC)CCNC(=O)c1cc2c(=O)[nH]c3ccc(C)cc3c2s1`?
TRPC4 potent: inactive; TRPC6 activator: inactive; TRPC4 agonist: inactive; TRPC6 inh: -6.3*; TRPC4 block: inactive; HEK293 MPD ctr-2: 186%*; HEK293 MPD ctr 2-2: inactive; TRPC4 ctr mod: 35%*; TRPC4/MOR inh 2: inactive; TRPC6 inh conf: 60%*

How did O=C(COC(=O)CC12CC3CC(CC(C3)C1)C2)Nc1cccnc1Cl do in these assays?
TRPC4 potent: inactive; TRPC6 activator: inactive; TRPC4 agonist: inactive; TRPC6 inh: inactive; TRPC4 block: inactive

How did CC(C)=CCc1c(O)cc(O)c2c(=O)c3c(CC=C(C)C)c(O)ccc3oc12 do in these assays?
TRPC4 potent: inactive; TRPC6 activator: inactive; TRPC4 agonist: inactive; TRPC6 inh: inactive; TRPC4 block: inactive

What do the screens show for `O=C(CC1C(=O)NCCN1C(=O)Nc1ccc(C(F)(F)F)cc1)Nc1ccc(F)cc1` (stereo not given)?
TRPC4 potent: inactive; TRPC6 activator: inactive; TRPC4 agonist: inactive; TRPC6 inh: -5*; TRPC4 block: inactive; HEK293 MPD ctr-2: -106%*; HEK293 MPD ctr 2-2: inactive; TRPC4 ctr mod: -18%*; TRPC4/MOR inh 2: 45%*; TRPC6 inh conf: inactive; TRPC6 act conf: inactive

Results for CN(C(=O)c1ccc2c(=O)n3c(nc2c1)CCCCC3)c1cccc(Cl)c1 ?
TRPC4 potent: inactive; TRPC6 activator: inactive; TRPC4 agonist: inactive; TRPC6 inh: inactive; TRPC4 block: inactive

Results for Cc1cc(N2CCN(C)CC2)nc2ccc(NC(=O)CCC3CCCC3)cc12 ?
TRPC4 potent: inactive; TRPC6 activator: inactive; TRPC4 agonist: inactive; TRPC6 inh: inactive; TRPC4 block: inactive

What do the screens show for `Cc1cc(-c2ccc(Cl)cc2Cl)c(C#N)c(=O)[nH]1`?
TRPC4 potent: inactive; TRPC6 activator: inactive; TRPC4 agonist: inactive; TRPC6 inh: inactive; TRPC4 block: inactive

What do the screens show for `Cn1c(=O)c(Nc2ccc(O)cc2)c2c3c(cccc31)C(=O)c1ccccc1-2`?
TRPC4 potent: inactive; TRPC6 activator: inactive; TRPC4 agonist: inactive; TRPC6 inh: -6*; TRPC4 block: inactive; HEK293 MPD ctr-2: inactive; HEK293 MPD ctr 2-2: inactive; TRPC4 ctr mod: -27%*; TRPC4/MOR inh 2: 59%*; TRPC6 inh conf: inactive; TRPC6 act conf: inactive

What do the screens show for `OC(CCN1CCCC1)(c1ccccc1)C1CCCCC1` (stereo not given)?
TRPC4 potent: inactive; TRPC6 activator: inactive; TRPC4 agonist: inactive; TRPC6 inh: -8.2*; TRPC4 block: inactive; TRPC4 spec 2: inactive; TRPC4 spec: 24%*; HEK293 MPD ctr 2-1: -14%*; HEK293 MPD ctr-1: 15%*; TRPC6 inh conf: 79%*

How did OC(c1cc(-c2ccc(C(F)(F)F)cc2)nc(C(F)(F)F)c1)C1CCCCN1 (stereo not given) do in these assays?
TRPC4 potent: inactive; TRPC6 activator: inactive; TRPC4 agonist: 43*; TRPC6 inh: -5.9*; TRPC4 block: inactive; HEK293 MPD ctr-2: inactive; HEK293 MPD ctr 2-2: 57%*; TRPC4 ctr mod: -10%*; TRPC4/MOR inh 2: 54%*; TRPC6 inh conf: inactive; TRPC6 act conf: inactive

What do the screens show for `C(=N\Nc1ncnc2nc[nH]c12)/c1cccs1`?
TRPC4 potent: inactive; TRPC6 activator: inactive; TRPC4 agonist: inactive; TRPC6 inh: inactive; TRPC4 block: inactive

How did Cc1ccc2[nH]c(C(=O)N3CCCCC3)cc2c1 do in these assays?
TRPC4 potent: inactive; TRPC6 activator: inactive; TRPC4 agonist: inactive; TRPC6 inh: inactive; TRPC4 block: inactive

Bioassay records: PubChem BioAssay, Johns Hopkins Ion Channel Center
